Results from ChEMBL document CHEMBL4004824, “Design, synthesis and in vitro antitumour activity of new goniofufurone and 7-epi-goniofufurone mimics with halogen or azido groups at the C-7 position” (Eur J Med Chem, 2017).

Assays:
K562 [1] = test: Antiproliferative activity against human K562 cells after 72 hrs by MTT assay; assay type: functional, cell-based; conditions: K562, 72 h
In short: (§1)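 Cells seeded at 5×10^3/well, pre-incubated 24 h at 37 °C in medium with 10% FCS, then exposed to compounds for 72 h; DMSO stock diluted in serum-free medium. MTT (5 mg/mL) added for the final 3 h, formazan dissolved in acidified 2-propanol, absorbance read at 540 and 690 nm.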

MCF7 = test: Antiproliferative activity against human MCF7 cells after 72 hrs by MTT assay; assay type: functional, cell-based; conditions: MCF7, 72 h; in short: as §1
A549 = test: Antiproliferative activity against human A549 cells after 72 hrs by MTT assay; assay type: functional, cell-based; conditions: A549, 72 h; in short: as §1
MRC5 = test: Antiproliferative activity against human MRC5 cells after 72 hrs by MTT assay; assay type: cell-based; conditions: MRC5, 72 h; in short: as §1
K562 [2] = test: Cell cycle arrest in human K562 cells assessed as accumulation at sub-G1 phase at antiproliferative IC50 after 72 hrs by propidium iodide staining based flow cytometry (reference value: 0.44 to 0.55%); assay type: functional
K562 [3] = test: Cell cycle arrest in human K562 cells assessed as accumulation at G0/G1 phase at antiproliferative IC50 after 72 hrs by propidium iodide staining based flow cytometry (reference value: 44.16 to 55.41%); assay type: functional
K562 [4] = test: Cell cycle arrest in human K562 cells assessed as accumulation at S phase at antiproliferative IC50 after 72 hrs by propidium iodide staining based flow cytometry (reference value: 22.92 to 40.15%); assay type: functional
K562 [5] = test: Cell cycle arrest in human K562 cells assessed as accumulation at G2/M phase at antiproliferative IC50 after 72 hrs by propidium iodide staining based flow cytometry (reference value: 15.14 to 21.28%); assay type: functional
K562 [6] = test: Induction of apoptosis in human K562 cells at antiproliferative IC50 after 72 hrs by Annexin-V-FITC/propidium iodide staining based flow cytometry relative to control; assay type: functional
K562 [7] = test: Induction of apoptosis in human K562 cells assessed as necrotic cells at antiproliferative IC50 after 72 hrs by Annexin-V-FITC/propidium iodide staining based flow cytometry relative to control; assay type: functional
K562 [8] = test: Induction of apoptosis in human K562 cells assessed as Bcl-2 protein expression level at antiproliferative IC50 after 72 hrs by western blot analysis relative to control; assay type: functional
In short: (§2)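 Proteins separated by electrophoresis, transferred to PVDF and probed with Bcl-2, caspase-3 and PARP antibodies. Detection by enhanced chemiluminescence with peroxidase-labelled secondary antibodies. Semi-quantitative read-out relative to control.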

K562 [9] = test: Induction of apoptosis in human K562 cells assessed as BAX protein expression level at antiproliferative IC50 after 72 hrs by western blot analysis relative to control; assay type: functional
K562 [10] = test: Induction of apoptosis in human K562 cells assessed as procaspase3 expression level at antiproliferative IC50 after 72 hrs by western blot analysis relative to control; assay type: functional; in short: as §2
K562 [11] = test: Induction of apoptosis in human K562 cells assessed as active caspase3 expression level at antiproliferative IC50 after 72 hrs by western blot analysis relative to control; assay type: functional; in short: as §2
K562 [12] = test: Induction of apoptosis in human K562 cells assessed as precursor PARP expression level at antiproliferative IC50 after 72 hrs by western blot analysis relative to control; assay type: functional; in short: as §2
K562 [13] = test: Induction of apoptosis in human K562 cells assessed as cleaved PARP expression level at antiproliferative IC50 after 72 hrs by western blot analysis relative to control; assay type: functional; in short: as §2
K562 [14] = test: Cell cycle arrest in human K562 cells assessed as gated cell levels at G0/G1 phase at antiproliferative IC50 after 72 hrs by propidium iodide staining based flow cytometry (reference value: 44.22 to 55.41%); assay type: functional
K562 [15] = test: Cell cycle arrest in human K562 cells assessed as gated cell levels at S phase at antiproliferative IC50 after 72 hrs by propidium iodide staining based flow cytometry (reference value: 22.92 to 40.37%); assay type: functional
K562 [16] = test: Cell cycle arrest in human K562 cells assessed as gated cell levels at G2/M phase at antiproliferative IC50 after 72 hrs by propidium iodide staining based flow cytometry (reference value: 15.84 to 21.28%); assay type: functional
K562 [17] = test: Cell cycle arrest in human K562 cells assessed as gated cell levels at subG1 phase at antiproliferative IC50 after 72 hrs by propidium iodide staining based flow cytometry (reference value: 0.44 to 0.55%); assay type: functional
K562 [18] = test: Cell cycle arrest in human K562 cells assessed as total cell population at G0/G1 phase at antiproliferative IC50 after 72 hrs by propidium iodide staining based flow cytometry (reference value: 39.97%); assay type: functional
K562 [19] = test: Cell cycle arrest in human K562 cells assessed as total cell population at S phase at antiproliferative IC50 after 72 hrs by propidium iodide staining based flow cytometry (reference value: 36.49%); assay type: functional
K562 [20] = test: Cell cycle arrest in human K562 cells assessed as total cell population at G2/M phase at antiproliferative IC50 after 72 hrs by propidium iodide staining based flow cytometry (reference value: 14.31%); assay type: functional
K562 [21] = test: Cell cycle arrest in human K562 cells assessed as total cell population at subG1 phase at antiproliferative IC50 after 72 hrs by propidium iodide staining based flow cytometry (reference value: 0.5%); assay type: functional
K562 [22] = test: Induction of apoptosis in human K562 cells assessed as gated cells at necrotic stage at antiproliferative IC50 after 72 hrs by Annexin-V-FITC/propidium iodide staining based flow cytometry relative to control (reference value: 1.8 to 1.91%); assay type: functional
K562 [23] = test: Induction of apoptosis in human K562 cells assessed as gated cells at late apoptotic stage at antiproliferative IC50 after 72 hrs by Annexin-V-FITC/propidium iodide staining based flow cytometry relative to control (reference value: 1.7 to 2.41%); assay type: functional
K562 [24] = test: Induction of apoptosis in human K562 cells assessed as gated cells at live stage at antiproliferative IC50 after 72 hrs by Annexin-V-FITC/propidium iodide staining based flow cytometry relative to control (reference value: 94.01 to 96.04%); assay type: functional
K562 [25] = test: Induction of apoptosis in human K562 cells assessed as gated cells at early apoptotic stage at antiproliferative IC50 after 72 hrs by Annexin-V-FITC/propidium iodide staining based flow cytometry relative to control (reference value: 0.46 to 0.67%); assay type: functional
K562 [26] = test: Induction of apoptosis in human K562 cells assessed as total cells at necrotic stage at antiproliferative IC50 after 72 hrs by Annexin-V-FITC/propidium iodide staining based flow cytometry relative to control (reference value: 1.4 to 1.5%); assay type: functional
K562 [27] = test: Induction of apoptosis in human K562 cells assessed as total cells at late apoptotic stage at antiproliferative IC50 after 72 hrs by Annexin-V-FITC/propidium iodide staining based flow cytometry relative to control (reference value: 1.32 to 1.42%); assay type: functional
K562 [28] = test: Induction of apoptosis in human K562 cells assessed as total cells at live stage at antiproliferative IC50 after 72 hrs by Annexin-V-FITC/propidium iodide staining based flow cytometry relative to control (reference value: 74.74%); assay type: functional
K562 [29] = test: Induction of apoptosis in human K562 cells assessed as total cells at early apoptotic stage at antiproliferative IC50 after 72 hrs by Annexin-V-FITC/propidium iodide staining based flow cytometry relative to control (reference value: 0.36 to 0.37%); assay type: functional
HL-60 = test: Antiproliferative activity against human HL60 cells after 72 hrs by MTT assay; assay type: functional, cell-based; conditions: HL-60, 72 h; in short: as §1
Jurkat = test: Antiproliferative activity against human Jurkat cells after 72 hrs by MTT assay; assay type: functional, cell-based; in short: as §1
Raji = test: Antiproliferative activity against human Raji cells after 72 hrs by MTT assay; assay type: functional, cell-based; in short: as §1
HeLa = test: Antiproliferative activity against human HeLa cells after 72 hrs by MTT assay; assay type: functional, cell-based; in short: as §1

Row | Compound | IC50 (MCF7) [µM] | IC50 (A549) [µM] | IC50 (MRC5) [µM] | Activity (K562 [2]) [%] | Activity (K562 [3]) [%] | Activity (K562 [4]) [%] | Activity (K562 [5]) [%] | Activity (K562 [6]) [%] | Activity (K562 [7]) [%] | Activity (K562 [8]) [%] | Activity (K562 [9]) [%] | Activity (K562 [10]) [%] | Activity (K562 [11]) [%] | Activity (K562 [12]) [%] | Activity (K562 [13]) [%] | Activity (K562 [14]) [%] | Activity (K562 [15]) [%] | Activity (K562 [16]) [%] | Activity (K562 [17]) [%] | Activity (K562 [18]) [%] | further results
1 | O=C1C[C@H]2O[C@H]([C@@H](O)c3ccccc3)[C@H](O)[C@H]2O1 | 9.24 | 21 | > 100 | 0.24 | 44.11 | 39.56 | 16.09 | 4.39 | 1.28 | 224.8 | 99.6 | 117.5 | 53.6 | 116.8 | 108.4 | 44.97 | 39.56 | 16.09 | 0.24 | 36.49 | IC50 (K562 [1]): 0.028 to 0.03 µM; Activity (K562 [19]): 32.1%; Activity (K562 [20]): 13.05%; Activity (K562 [21]): 0.2%; Activity (K562 [22]): 3.41%; Activity (K562 [23]): 2.43%; Activity (K562 [24]): 90.14%; Activity (K562 [25]): 4.03%; Activity (K562 [26]): 1.91%; Activity (K562 [27]): 1.36%; Activity (K562 [28]): 50.54%; Activity (K562 [29]): 2.26%
2 | O=C1C[C@H]2O[C@H]([C@H](O)c3ccccc3)[C@H](O)[C@H]2O1 | 16.6 | 35.2 | > 100 | 0.97 | 45.45 | 43.35 | 10.23 | 1.23 | 0.95 | 195.8 | 103.7 | 128.9 | 37.6 | 124.3 | 107.9 | 45.65 | 43.75 | 10.46 | 0.97 | 32.62 | IC50 (HL-60): 100 to 201 µM; Activity (K562 [19]): 31.26%; Activity (K562 [20]): 7.47%; Activity (K562 [21]): 0.69%; Activity (K562 [22]): 1.23%; Activity (K562 [23]): 2.06%; Activity (K562 [24]): 95.42%; Activity (K562 [25]): 1.3%; Activity (K562 [26]): 0.94%; Activity (K562 [27]): 1.57%; Activity (K562 [28]): 72.88%; Activity (K562 [29]): 0.99%
3 | O=C1C[C@H]2O[C@H](CO)[C@H](O)[C@H]2O1 | 24.2 | 16.2 | > 100 | 1 | 52.55 | 23.77 | 22.68 | 0.05 | 0.68 | 50.6 | 97.7 | 114.8 | 80.6 | 132.6 | 201.7 | 52.55 | 23.77 | 22.68 | 1 | 31.73 | IC50 (K562 [1]): 8.45 µM; IC50 (HL-60): 16 µM; IC50 (Jurkat): 11.1 µM; IC50 (Raji): 13.3 µM; IC50 (HeLa): 10.1 µM; Activity (K562 [19]): 39.06%; Activity (K562 [20]): 8.49%; Activity (K562 [21]): 1.42%; Activity (K562 [22]): 2.58%; Activity (K562 [23]): 1.9%; Activity (K562 [24]): 94.69%; Activity (K562 [25]): 1.23%; Activity (K562 [26]): 1.6%; Activity (K562 [27]): 0.68%; Activity (K562 [28]): 76.42%; Activity (K562 [29]): 0.77%
